{"source": "ChEMBL document CHEMBL5653613", "about": "(Mol Cancer Ther, 2013)", "key": {"[1]": {"experiment": "Cmax in athymic mouse xenografted with human GTL-16 cells at 6.25 mg/kg, po qd for 14 days consecutively", "format": "ADME, organism-based", "conditions": "in vivo, time 14 day"}, "[2]": {"system": "ZR-75-1", "experiment": "Cytotoxicity against human ZR-75-1 cells at 1 to 2.5 umol/L incubated for 72 hrs by MTS assay", "format": "functional, cell-based", "conditions": "dose 1-2.5 µmol/L"}, "[3]": {"system": "MCF7", "experiment": "Cytotoxicity against human MCF7 cells at 1 to 2.5 umol/L incubated for 72 hrs by MTS assay", "format": "functional, cell-based", "conditions": "dose 1-2.5 µmol/L"}, "[4]": {"system": "ZR-75-1", "experiment": "Induction of apoptosis in human ZR-75-1 cells assessed as early cells at 5 umol/L incubated for 3 days by Annexin V/PI staining based flow cytometry (reference value: 0.5 %)", "format": "functional", "conditions": "dose 5 µmol/L; time 3 day; at 5 µM"}, "[5]": {"system": "ZR-75-1", "experiment": "Induction of polyploidy in human ZR-75-1 cells at 5 umol/L incubated for 72 hrs by microscopic analysis relative to control", "format": "functional", "conditions": "dose 5 µmol/L, at 5 µM", "how_it_was_run": "(§1)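 Cells stained with Hema-3 and photographed under a light microscope with CCD camera. Polyploid cells scored as percent of the population.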"}, "[6]": {"system": "ZR-75-1", "experiment": "Induction of polyploidy in human ZR-75-1 cells at 10 umol/L incubated for 72 hrs by microscopic analysis relative to control", "format": "functional", "conditions": "dose 10 µmol/L, at 10 µM", "how_it_was_run": "as §1"}, "[7]": {"system": "MCF7", "experiment": "Induction of polyploidy in human MCF7 cells at 5 umol/L by microscopic analysis", "format": "functional, cell-based", "conditions": "dose 5.0 µmol/L, time 72.0 hrs, TDE = time-dependent effect"}, "[8]": {"system": "T47D", "experiment": "Induction of polyploidy in human T47D cells at 5 uM incubated for 72 hrs by microscopic analysis", "format": "functional, cell-based", "how_it_was_run": "as §1"}, "[9]": {"system": "T47D", "experiment": "Induction of polyploidy in human T47D cells with RON-/- at 5 umol/L incubated for 72 hrs by microscopic analysis", "format": "functional, cell-based", "conditions": "dose 5.0 µmol/L", "how_it_was_run": "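Cells (2 106 per 60-mm dish) transiently transfected for 48 hours with 1 nmol/L scrambled or RON-specific siRNA, with knockdown confirmed by anti-RON Western blot. […] Polyploidy monitored and photographed by microscopy, with untransfected and scrambled-siRNA cells as comparators.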"}, "[10]": {"system": "T47D", "experiment": "Inhibition of cell proliferation of human T47D cells with RON-/- at 5 umol/L incubated for 72 hrs followed by media replacement without compound measured upto 10 days by microscopic analysis", "format": "functional, cell-based", "conditions": "dose 5.0 µmol/L"}, "[11]": {"system": "ZR-75-1", "experiment": "Induction of polyploidy in human ZR-75-1 cells with RON-/- at 5 umol/L incubated for 72 hrs followed by media replacement without compound measured upto 10 days by microscopic analysis", "format": "functional, cell-based", "conditions": "dose 5.0 µmol/L"}, "[12]": {"system": "MCF7", "experiment": "Induction of polyploidy in human MCF7 cells assessed as cells with 8N chromosome contents at 5 uM incubated for 48 hrs by PI staining based flow cytometry (reference value: 0)", "format": "functional"}, "[13]": {"system": "MCF7", "experiment": "Induction of polyploidy in human MCF7 cells assessed as cells with 16N chromosome contents at 5 uM incubated for 48 hrs by PI staining based flow cytometry (reference value: 0)", "format": "functional"}, "[14]": {"system": "MCF7", "experiment": "Induction of polyploidy in human MCF7 cells assessed as cells with 2N chromosome contents at 5 uM incubated for 72 hrs by PI staining based flow cytometry (reference value: 52)", "format": "functional"}, "[15]": {"system": "T47D", "experiment": "Induction of polyploidy in human T47D cells assessed as cells with 16N chromosome contents at 5 uM incubated for 48 hrs by PI staining based flow cytometry (reference value: 0)", "format": "functional"}, "[16]": {"system": "T47D", "experiment": "Induction of polyploidy in human T47D cells assessed as cells with 2N chromosome contents at 5 uM incubated for 72 hrs by PI staining based flow cytometry (reference value: 48)", "format": "functional"}, "[17]": {"system": "T47D", "experiment": "Induction of polyploidy in human T47D cells assessed as cells with 4N chromosome contents at 5 uM incubated for 72 hrs by PI staining based flow cytometry (reference value: 35)", "format": "functional"}, "[18]": {"system": "ZR-75-1", "experiment": "Induction of polyploidy in human ZR-75-1 cells assessed as cells with 4N chromosome contents at 5 uM incubated for 24 hrs by PI staining based flow cytometry (reference value: 35)", "format": "functional"}, "[19]": {"system": "ZR-75-1", "experiment": "Induction of polyploidy in human ZR-75-1 cells assessed as cells with 8N chromosome contents at 5 uM incubated for 48 hrs by PI staining based flow cytometry (reference value: 0)", "format": "functional"}, "[20]": {"system": "ZR-75-1", "experiment": "Induction of polyploidy in human ZR-75-1 cells assessed as cells with 2N chromosome contents at 5 uM incubated for 72 hrs by PI staining based flow cytometry (reference value: 48)", "format": "functional"}, "[21]": {"system": "ZR-75-1", "experiment": "Induction of polyploidy in human ZR-75-1 cells assessed as cells with 8N chromosome contents at 5 uM incubated for 72 hrs by PI staining based flow cytometry (reference value: 0)", "format": "functional"}, "[22]": {"system": "T47D", "experiment": "Disruption of microtubule dynamics in human T47D cells assessed as absence of functional bipolar spindle assembly at 5 umol/L incubated for 24 hrs by immunofluorescence staining based analysis", "format": "cell-based", "conditions": "dose 5.0 µmol/L", "how_it_was_run": "(§2)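 T-47D cells (1 × 10^6/dish) in RPMI-1640 with 5% FBS were treated with or without 5 µmol/L for 24, 48 and 72 h. Cells were fixed in cold acetone and stained with mouse anti-α-tubulin or anti-γ-tubulin, then an FITC anti-mouse IgG secondary, plus DAPI. Fluorescence microscopy, 200× magnification.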"}, "[23]": {"system": "T47D", "experiment": "Disruption of microtubule dynamics in human T47D cells assessed as lack of chromosomal segregation at 5 umol/L incubated for 24 hrs by immunofluorescence staining based analysis", "format": "functional, cell-based", "conditions": "dose 5.0 µmol/L", "how_it_was_run": "as §2"}, "[24]": {"system": "T47D", "experiment": "Induction of cell cycle arrest at metaphase in human T47D cells assessed as disorganization of multipolar mitotic spindles at 5 umol/L preincubated for 24 hrs followed by extensive compound washout and subsequent culturing in compound-free media measured upto 120 mins by immunofluorescence staining based analysis", "format": "functional", "conditions": "dose 5.0 µmol/L", "how_it_was_run": "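T-47D cells were treated at 37°C with 5 µmol/L for 24 h, washed extensively, then cultured in DMEM with 10% FBS for 30, 60 and 120 min. α- and γ-tubulin were detected by immunofluorescence with DAPI, imaged at 400×. The control was a 24 h preincubation with 5 µmol/L RO-3306. One of 2 experiments.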"}, "[25]": {"experiment": "Effect on doxorubicin resistance in human T47D cells with compound-induced polyploidy assessed as change in doxorubicin-induced cytotoxicity by measuring increase in doxorubicin IC50 at 5 umol/L preincubated for 72 hrs followed by compound washout and subsequent doxorubicin treatment for 72 hrs by MTS assay", "format": "functional, cell-based"}, "[26]": {"experiment": "Effect on cisplatin resistance in human T47D cells with compound-induced polyploidy assessed as change in cisplatin-induced cytotoxicity by measuring increase in cisplatin IC50 at 5 umol/L preincubated for 72 hrs followed by compound washout and subsequent cisplatin treatment for 72 hrs by MTS assay", "format": "functional, cell-based"}, "[27]": {"experiment": "Effect on methotrexate resistance in human T47D cells with compound-induced polyploidy assessed as change in methotrexate-induced cytotoxicity by measuring increase in methotrexate IC50 at 5 umol/L preincubated for 72 hrs followed by compound washout and subsequent methotrexate treatment for 72 hrs by MTS assay", "format": "functional, cell-based"}, "[28]": {"experiment": "Effect on doxorubicin resistance in human ZR-75-1 cells with compound-induced polyploidy assessed as change in doxorubicin-induced cytotoxicity by measuring increase in DOX IC50 at 5 umol/L preincubated for 72 hrs followed by compound washout and subsequent doxorubicin treatment for 72 hrs by MTS assay", "format": "functional, cell-based"}, "[29]": {"system": "T-47D (Homo sapiens)", "experiment": "Disruption of microtubule dynamics in human T-47D cells at 5 umol/L incubated upto 72 hrs by immunofluorescence staining based analysis", "conditions": "dose 5.0 µmol/L"}}, "note": "Active and inactive are the calls of the source. The rule behind the calls is not given here."}
{"smiles": "CCOc1ccn(-c2ccc(F)cc2)c(=O)c1C(=O)Nc1ccc(Oc2ccnc(N)c2Cl)c(F)c1", "note": "[BMS-777607]", "values": [{"measurement": "Cmax", "setting": "[1]", "result": 4.5, "unit": "µM"}, {"measurement": "Activity", "setting": "[2]", "result": "inactive"}, {"measurement": "Activity", "setting": "[3]", "result": "inactive"}, {"measurement": "Activity", "setting": "[4]", "result": 2.3, "unit": "%"}, {"measurement": "Activity", "setting": "[5]", "result": 82, "unit": "%"}, {"measurement": "Activity", "setting": "[6]", "result": 88, "unit": "%"}, {"measurement": "Activity", "setting": "[7]", "result": "Tde"}, {"measurement": "Activity", "setting": "[8]", "result": "Active"}, {"measurement": "Activity", "setting": "[9]", "result": "Active"}, {"measurement": "inhibition", "setting": "[10]", "result": "inactive"}, {"measurement": "Activity", "setting": "[11]", "result": "Active"}, {"measurement": "Activity", "setting": "[12]", "result": 25.5}, {"measurement": "Activity", "setting": "[13]", "result": 0}, {"measurement": "Activity", "setting": "[14]", "result": 12}, {"measurement": "Activity", "setting": "[15]", "result": 18.5}, {"measurement": "Activity", "setting": "[16]", "result": 7.5}, {"measurement": "Activity", "setting": "[17]", "result": 20}, {"measurement": "Activity", "setting": "[18]", "result": 45.5}, {"measurement": "Activity", "setting": "[19]", "result": 20}, {"measurement": "Activity", "setting": "[20]", "result": 5}, {"measurement": "Activity", "setting": "[21]", "result": 20}, {"measurement": "Activity", "setting": "[22]", "result": "Active"}, {"measurement": "Activity", "setting": "[23]", "result": "Active"}, {"measurement": "Activity", "setting": "[24]", "result": "Active"}, {"measurement": "IC50", "setting": "[25]", "result": 1420, "unit": "nM"}, {"measurement": "IC50", "setting": "[26]", "result": 9.1, "unit": "nM"}, {"measurement": "IC50", "setting": "[27]", "result": 585, "unit": "nM"}, {"measurement": "IC50", "setting": "[28]", "result": 1180, "unit": "nM"}, {"measurement": "Activity", "setting": "[29]", "result": "Active"}]}
